Results published in ChEMBL document CHEMBL4402549, “Benzothiazole-Based LRRK2 Inhibitors as Wnt Enhancers and Promoters of Oligodendrocytic Fate” (J Med Chem, 2020).
One block for each molecule: values may come before it. Active and inactive are the calls of the source. No cut-off for these calls is given here.

Assays:
[1] = biological target: T1, Leucine-rich repeat serine/threonine-protein kinase 2 (Homo sapiens, UniProt Q5S007); assay: Inhibition of LRRK2 in human iPSC derived neuronal progenitor cells stably expressing TCF/LEF luciferase reporter gene assessed as increase in AXIN2 mRNA expression in absence of Wnt3a by TaqMan probe based RT-PCR analysis
[2] = biological target: T1, Leucine-rich repeat serine/threonine-protein kinase 2; assay: (§1) Inhibition of LRRK2 in human iPSC derived neuronal progenitor cells stably expressing TCF/LEF luciferase reporter gene assessed as modulation of Wnt/beta-catenin signaling pathway by measuring TCF/LEF dependent beta-catenin mediated transcriptional activity measured after 24 hrs in presence of Wnt3a by Steady-Glo luciferase assay relative to control
How it was run: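 TCF/LEF luciferase reporter activity measured with Wnt3a supplied as conditioned medium from Wnt3a-expressing cells. Compounds screened at 1 and 10 µM. For dose curves, serial dilutions spanned 0.01–20.00 µM, with each concentration repeated eight times. Values are fold increase over DMSO vehicle (average ± SD for the curves).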

[3] = biological target: Leucine-rich repeat serine/threonine-protein kinase 2 (Mus musculus) (UniProt Q5S006); assay: Inhibition of LRRK2 in C57/BL6 mouse neural stem cells derived neurospheres isolated from adult ventricular-subventricular zone assessed as differentiation of neurospheres forming CNPase positive oligodendrocytes at 1 uM treated for 6 days and measured on day 7 by bisbenzimide staining based confocal microscopy
How it was run: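 Dissociated adult V-SVZ neurosphere cells plated on poly-ornithine/fibronectin and cultured 6 days without mitogens with compound at 1 µM, PF-475 reference, DMSO control; fixed day 7. Immunostained for CNPase (oligodendrocytes), β3-tubulin, GFAP, bisbenzimide nuclei; confocal counts of positive cells as % of total; 4 fields per triplicate, two independent experiments, mean ± SEM.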

Mus musculus [4] = organism: Mus musculus; assay: Induction of neurogenesis in C57/BL6 mouse neural stem cells derived neurospheres isolated from adult ventricular-subventricular zone assessed as increase in neurosphere size at 1 to 5 uM measured after 4 days in presence of FGF or EGF by bright field microscopy analysis; format: functional
How it was run: (§2)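 Primary neurospheres from adult mouse V-SVZ neural stem and progenitor cells, cultured 4 days with FGF and EGF and compound at 1 or 5 µM; DMSO vehicle control, PF06447475 as reference LRRK2 inhibitor. Proliferation read as total neurosphere area per bright-field field by ImageJ macro, expressed relative to DMSO (=100); 6 fields per triplicate, three independent experiments, mean ± SEM.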

[5] = biological target: Leucine-rich repeat serine/threonine-protein kinase 2 (Homo sapiens, UniProt Q5S007, G2019S); assay: Inhibition of human GST-tagged LRRK2 G2019S mutant (970 to 2527 residues) expressed in baculovirus expression system assessed as reduction in ADP formation using LRRKtide as substrate measured after 1 hr in presence of ATP by Adapta assay
How it was run: (§3)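 Fluorescence immunoassay detecting ADP formed in the kinase reaction. Dose-response run at ten concentrations per compound in two independent experiments. IC50 given ± standard deviation.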

[6] = biological target: T1, Leucine-rich repeat serine/threonine-protein kinase 2; assay: as §1, with “activity at 10 uM” for “activity”
How it was run: (§4)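 TCF/LEF luciferase reporter assay in human cells stimulated with Wnt3a supplied as Wnt3a-expressing cell conditioned medium; compounds at fixed 1 or 10 µM. Reporter activity expressed as fold increase over DMSO vehicle.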

[7] = biological target: T1, Leucine-rich repeat serine/threonine-protein kinase 2; assay: Inhibition of wild-type human partial length LRRK2 (H970 to E2527 residues) expressed in mammalian expression system at 10 uM by Kinomescan method relative to control
[8] = biological target: T1, Leucine-rich repeat serine/threonine-protein kinase 2; assay: Inhibition of LRRK2 in human iPSC derived neuronal progenitor cells stably expressing TCF/LEF luciferase reporter gene assessed as increase in AXIN2 mRNA expression in presence of Wnt3a by TaqMan probe based RT-PCR analysis
[9] = biological target: T1, Leucine-rich repeat serine/threonine-protein kinase 2; assay: Inhibition of wild type human GST-tagged LRRK2 (970 to 2527 residues) expressed in baculovirus expression system assessed as reduction in ADP formation at 10 uM using LRRKtide as substrate measured after 1 hr in presence of ATP by Adapta assay relative to control
How it was run: (§5)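 Fluorescence immunoassay detecting ADP formed by the kinase reaction. Each compound screened at a single fixed concentration of 10 µM and reported as percent inhibition.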

[10] = system: Leucine-rich repeat serine/threonine-protein kinase 2 (Homo sapiens), Q5S007 [G2019S]; assay: Inhibition of human GST-tagged LRRK2 G2019S mutant (970 to 2527 residues) expressed in baculovirus expression system assessed as reduction in ADP formation at 10 uM using LRRKtide as substrate measured after 1 hr in presence of ATP by Adapta assay relative to control
How it was run: as §5

[11] = biological target: T1, Leucine-rich repeat serine/threonine-protein kinase 2; assay: as §1, with “activity at 1 uM” for “activity”
How it was run: as §4

Mus musculus [12] = organism: Mus musculus; assay: Induction of neurogenesis in C57/BL6 mouse neuronal progenitor cells derived neurospheres isolated from adult ventricular-subventricular zone assessed as increase in neurosphere size at 1 to 5 uM measured after 4 days in presence of FGF or EGF by bright field microscopy analysis; format: functional
How it was run: as §2

[13] = biological target: Leucine-rich repeat serine/threonine-protein kinase 2 (Mus musculus) (UniProt Q5S006); assay: Inhibition of LRRK2 in C57/BL6 mouse neural stem cells derived neurospheres isolated from adult ventricular-subventricular zone assessed as reduction in Rab10 phosphorylation at 10 uM using Rab10 as substrate measured after 7 days in presence of mitogens by Western blot analysis
How it was run: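 Neurosphere cultures from adult mouse SVZ (2 male mice) grown 7 days with mitogens, treated with compound at 10 µM or DMSO. Cell pellets immunoblotted with monoclonal anti-phospho-Rab10 (T73); p-Rab10 quantified over three experiments, mean ± SEM.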

[14] = Induction of neurogenesis in C57/BL6 mouse neural stem cells derived neurospheres isolated from adult ventricular-subventricular zone assessed as increase in total area of neurosphere at 1 to 5 uM measured after 4 days in presence of FGF or EGF by bright field microscopy analysis relative to control; format: functional
How it was run: as §2

[15] = biological target: Leucine-rich repeat serine/threonine-protein kinase 2 (Mus musculus) (UniProt Q5S006); assay: Inhibition of LRRK2 in C57/BL6 mouse neural stem cells derived neurospheres isolated from adult ventricular-subventricular zone assessed as increase in neurosphere proliferation at 1 uM measured after 4 days presence of FGF or EGF by bright field microscopy analysis
[16] = biological target: T1, Leucine-rich repeat serine/threonine-protein kinase 2; assay: Inhibition of wild type human GST-tagged LRRK2 (970 to 2527 residues) expressed in baculovirus expression system assessed as reduction in ADP formation using LRRKtide as substrate measured after 1 hr in presence of ATP by Adapta assay
How it was run: as §3

[17] = Permeability of compound in PBS/EtOH buffer (7:3) at 100 ul and pH 7.4 after 2 hrs and 30 mins by UV plate reader based PAMPA-BBB assay; format: ADME; conditions: read-out: permeability
How it was run: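 PAMPA-BBB using porcine brain lipid membrane; in vitro permeability (Pe) determined alongside ten commercial drugs whose reported Pe values validated the assay; compounds classed CNS+ from Pe.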

Sequence of Leucine-rich repeat serine/threonine-protein kinase 2 (Mus musculus) (Q5S006 whole entry, the tested form may be a part): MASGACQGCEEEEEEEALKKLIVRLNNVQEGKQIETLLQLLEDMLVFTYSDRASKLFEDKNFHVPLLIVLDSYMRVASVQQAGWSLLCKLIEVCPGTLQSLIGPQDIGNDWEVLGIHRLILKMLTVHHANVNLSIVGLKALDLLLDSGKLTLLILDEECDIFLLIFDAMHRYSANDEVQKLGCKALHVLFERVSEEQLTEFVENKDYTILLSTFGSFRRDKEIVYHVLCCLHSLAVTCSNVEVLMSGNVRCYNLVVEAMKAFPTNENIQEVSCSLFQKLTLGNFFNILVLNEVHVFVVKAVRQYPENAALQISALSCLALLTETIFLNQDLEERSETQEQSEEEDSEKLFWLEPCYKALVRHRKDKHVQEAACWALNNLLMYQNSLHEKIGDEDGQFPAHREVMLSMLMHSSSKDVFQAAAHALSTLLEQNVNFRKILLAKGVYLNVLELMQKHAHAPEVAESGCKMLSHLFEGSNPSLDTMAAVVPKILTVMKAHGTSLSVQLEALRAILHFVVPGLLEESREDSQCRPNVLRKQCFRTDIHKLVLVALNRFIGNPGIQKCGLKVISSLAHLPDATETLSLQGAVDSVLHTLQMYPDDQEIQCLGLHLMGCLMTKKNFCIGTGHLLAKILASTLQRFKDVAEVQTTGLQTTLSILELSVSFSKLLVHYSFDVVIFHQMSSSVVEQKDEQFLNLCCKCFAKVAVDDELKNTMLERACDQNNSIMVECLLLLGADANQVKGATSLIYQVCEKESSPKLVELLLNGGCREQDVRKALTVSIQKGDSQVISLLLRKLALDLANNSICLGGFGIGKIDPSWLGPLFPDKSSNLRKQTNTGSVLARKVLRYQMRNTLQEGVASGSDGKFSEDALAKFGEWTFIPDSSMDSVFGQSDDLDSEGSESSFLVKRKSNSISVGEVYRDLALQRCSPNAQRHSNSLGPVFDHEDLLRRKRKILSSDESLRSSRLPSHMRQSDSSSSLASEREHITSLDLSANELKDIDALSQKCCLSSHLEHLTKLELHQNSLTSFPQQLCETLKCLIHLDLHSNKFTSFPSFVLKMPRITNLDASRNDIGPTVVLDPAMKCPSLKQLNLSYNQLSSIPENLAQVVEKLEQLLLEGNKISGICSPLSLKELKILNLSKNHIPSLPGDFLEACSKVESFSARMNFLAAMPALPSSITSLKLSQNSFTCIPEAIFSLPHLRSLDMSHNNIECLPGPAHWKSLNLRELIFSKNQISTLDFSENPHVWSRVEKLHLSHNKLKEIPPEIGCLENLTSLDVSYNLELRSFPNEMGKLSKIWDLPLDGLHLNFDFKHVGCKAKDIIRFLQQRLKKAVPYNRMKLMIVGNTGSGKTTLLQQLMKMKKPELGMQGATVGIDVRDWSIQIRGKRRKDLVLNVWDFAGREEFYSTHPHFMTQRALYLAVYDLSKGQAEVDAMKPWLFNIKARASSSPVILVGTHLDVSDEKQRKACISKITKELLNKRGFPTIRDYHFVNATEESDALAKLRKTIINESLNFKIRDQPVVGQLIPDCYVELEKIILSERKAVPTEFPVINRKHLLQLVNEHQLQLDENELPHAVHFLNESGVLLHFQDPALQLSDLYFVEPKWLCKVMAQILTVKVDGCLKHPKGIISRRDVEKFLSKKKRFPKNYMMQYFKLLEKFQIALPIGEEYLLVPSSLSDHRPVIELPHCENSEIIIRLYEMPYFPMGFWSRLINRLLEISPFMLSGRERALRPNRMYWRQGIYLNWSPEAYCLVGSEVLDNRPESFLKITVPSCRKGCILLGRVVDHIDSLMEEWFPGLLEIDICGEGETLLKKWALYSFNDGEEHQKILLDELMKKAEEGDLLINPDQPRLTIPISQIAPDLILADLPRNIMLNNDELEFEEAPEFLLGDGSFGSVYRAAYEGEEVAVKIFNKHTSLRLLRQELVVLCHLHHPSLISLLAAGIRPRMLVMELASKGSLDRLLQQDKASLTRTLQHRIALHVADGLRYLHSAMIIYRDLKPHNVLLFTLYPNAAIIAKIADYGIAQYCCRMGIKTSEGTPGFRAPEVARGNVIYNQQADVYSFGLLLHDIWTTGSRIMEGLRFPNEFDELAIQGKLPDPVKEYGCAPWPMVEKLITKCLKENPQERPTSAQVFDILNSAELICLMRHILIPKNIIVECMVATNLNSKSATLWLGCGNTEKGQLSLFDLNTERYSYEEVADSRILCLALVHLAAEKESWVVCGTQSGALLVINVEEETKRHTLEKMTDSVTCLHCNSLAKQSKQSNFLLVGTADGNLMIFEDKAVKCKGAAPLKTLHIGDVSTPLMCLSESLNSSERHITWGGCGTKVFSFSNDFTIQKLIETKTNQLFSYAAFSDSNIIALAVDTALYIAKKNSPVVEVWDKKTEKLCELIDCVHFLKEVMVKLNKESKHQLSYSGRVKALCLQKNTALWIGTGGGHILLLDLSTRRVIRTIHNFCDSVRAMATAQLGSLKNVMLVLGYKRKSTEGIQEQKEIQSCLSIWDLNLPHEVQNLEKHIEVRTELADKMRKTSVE
Sequence of Leucine-rich repeat serine/threonine-protein kinase 2 (Homo sapiens, UniProt Q5S007, G2019S) (Q5S007 whole entry G2019S, the tested form may be a part): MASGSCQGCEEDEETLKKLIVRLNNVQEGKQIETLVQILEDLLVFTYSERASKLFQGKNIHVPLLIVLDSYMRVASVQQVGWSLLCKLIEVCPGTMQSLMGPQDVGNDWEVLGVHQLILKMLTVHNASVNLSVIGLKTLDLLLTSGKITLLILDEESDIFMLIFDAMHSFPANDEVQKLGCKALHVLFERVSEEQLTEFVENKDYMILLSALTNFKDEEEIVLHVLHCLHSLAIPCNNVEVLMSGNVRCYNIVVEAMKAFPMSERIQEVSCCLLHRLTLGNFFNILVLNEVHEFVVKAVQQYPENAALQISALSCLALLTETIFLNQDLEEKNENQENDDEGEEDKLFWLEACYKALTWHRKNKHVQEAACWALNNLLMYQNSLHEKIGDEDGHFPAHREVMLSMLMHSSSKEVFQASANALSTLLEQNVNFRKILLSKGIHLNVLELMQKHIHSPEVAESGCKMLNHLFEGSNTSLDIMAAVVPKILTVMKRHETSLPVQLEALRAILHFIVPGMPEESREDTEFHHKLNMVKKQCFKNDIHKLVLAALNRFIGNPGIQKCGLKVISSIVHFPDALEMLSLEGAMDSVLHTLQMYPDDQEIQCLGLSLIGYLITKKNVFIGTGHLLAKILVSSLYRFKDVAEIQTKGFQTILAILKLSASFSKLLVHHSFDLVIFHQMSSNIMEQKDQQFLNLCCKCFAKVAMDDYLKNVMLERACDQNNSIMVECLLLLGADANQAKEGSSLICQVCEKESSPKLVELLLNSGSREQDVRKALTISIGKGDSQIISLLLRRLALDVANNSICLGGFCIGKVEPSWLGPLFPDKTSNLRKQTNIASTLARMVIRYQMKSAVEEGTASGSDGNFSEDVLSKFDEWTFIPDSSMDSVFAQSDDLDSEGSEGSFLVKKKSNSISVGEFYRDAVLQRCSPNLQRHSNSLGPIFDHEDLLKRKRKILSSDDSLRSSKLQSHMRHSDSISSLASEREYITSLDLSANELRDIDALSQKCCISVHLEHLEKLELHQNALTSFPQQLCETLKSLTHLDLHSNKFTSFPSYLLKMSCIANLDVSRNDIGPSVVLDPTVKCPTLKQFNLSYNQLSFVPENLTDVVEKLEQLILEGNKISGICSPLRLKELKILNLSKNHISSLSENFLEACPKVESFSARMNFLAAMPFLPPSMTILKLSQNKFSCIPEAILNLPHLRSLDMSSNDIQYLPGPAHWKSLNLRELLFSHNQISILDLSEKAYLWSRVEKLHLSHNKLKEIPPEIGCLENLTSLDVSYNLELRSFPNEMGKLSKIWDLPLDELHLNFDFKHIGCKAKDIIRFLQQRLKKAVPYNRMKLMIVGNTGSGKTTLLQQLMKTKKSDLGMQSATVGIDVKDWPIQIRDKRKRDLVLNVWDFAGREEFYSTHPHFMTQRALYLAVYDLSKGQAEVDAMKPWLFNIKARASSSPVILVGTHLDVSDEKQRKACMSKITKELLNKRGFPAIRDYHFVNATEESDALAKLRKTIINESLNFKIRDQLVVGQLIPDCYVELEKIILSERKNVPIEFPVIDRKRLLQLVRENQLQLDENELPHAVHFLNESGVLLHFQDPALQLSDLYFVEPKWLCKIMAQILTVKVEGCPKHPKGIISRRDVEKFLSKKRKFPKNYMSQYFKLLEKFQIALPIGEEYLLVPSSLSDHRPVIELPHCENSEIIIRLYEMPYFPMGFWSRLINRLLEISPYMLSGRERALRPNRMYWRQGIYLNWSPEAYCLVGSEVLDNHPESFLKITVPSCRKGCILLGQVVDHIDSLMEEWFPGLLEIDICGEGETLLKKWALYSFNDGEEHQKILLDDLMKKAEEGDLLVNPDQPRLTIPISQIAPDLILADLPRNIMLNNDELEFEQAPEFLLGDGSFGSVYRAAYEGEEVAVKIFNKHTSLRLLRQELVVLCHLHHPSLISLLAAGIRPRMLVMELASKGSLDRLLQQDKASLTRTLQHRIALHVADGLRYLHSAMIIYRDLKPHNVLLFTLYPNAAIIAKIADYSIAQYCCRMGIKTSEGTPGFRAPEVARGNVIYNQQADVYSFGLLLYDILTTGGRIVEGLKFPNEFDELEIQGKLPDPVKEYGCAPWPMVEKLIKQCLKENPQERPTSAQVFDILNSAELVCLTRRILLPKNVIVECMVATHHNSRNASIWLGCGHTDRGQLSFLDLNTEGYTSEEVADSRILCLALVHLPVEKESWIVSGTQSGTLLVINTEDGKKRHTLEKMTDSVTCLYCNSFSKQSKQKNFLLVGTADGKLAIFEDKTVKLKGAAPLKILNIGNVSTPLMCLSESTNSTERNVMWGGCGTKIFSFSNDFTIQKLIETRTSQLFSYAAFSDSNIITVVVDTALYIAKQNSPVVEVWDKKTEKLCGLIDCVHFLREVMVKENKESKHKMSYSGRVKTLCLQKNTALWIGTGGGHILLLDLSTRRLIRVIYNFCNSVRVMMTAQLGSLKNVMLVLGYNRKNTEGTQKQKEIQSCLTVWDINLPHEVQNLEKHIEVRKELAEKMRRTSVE
Sequence of Leucine-rich repeat serine/threonine-protein kinase 2 (Homo sapiens), Q5S007 [G2019S] (Q5S007 whole entry G2019S, the tested form may be a part): as above
T1 sequence (Q5S007 whole entry): as the sequence (Q5S007 whole entry G2019S, the tested form may be a part) above, with S2019G counted along it

Compound: O=C(Nc1nc2ccccc2s1)c1ccc(N2CCOCC2)cc1
inhibition [1]: inactive
inhibition [2]: Dose-dependent effect
inhibition [3]: Active
Activity (Mus musculus [4]): Active
IC50 [5]: 370 nM
fold change (FC) [6]: 2.2
inhibition [7]: < 35%
inhibition [8]: Active
inhibition [9]: 75%
inhibition [10]: 85%
fold change (FC) [11]: 3.25
Activity (Mus musculus [12]): Active
inhibition [13]: Active
fold change (FC) [14]: 1.8 - 2.4
inhibition [15]: Active

inhibition [9]: 32%
Compound: O=C(Nc1nc2c(Cl)cccc2s1)c1ccc(N2CCOCC2)cc1

inhibition [9]: 77%
Compound: CS(=O)(=O)c1ccc2nc(NC(=O)c3ccc(N4CCOCC4)cc3)sc2c1

Compound: O=C(Nc1nc2ccc(F)cc2s1)c1ccc(Cl)cc1
IC50 [16]: 4460 nM
IC50 [5]: 5640 nM
inhibition [9]: 68%
inhibition [10]: 67%

Compound: Cc1cc(-c2ccc3nc(Nc4ccccc4)nn3c2)cc(C)c1O
IC50 [16]: 20 nM
IC50 [5]: 20 nM

Compound: N#Cc1cccc(-c2c[nH]c3ncnc(N4CCOCC4)c23)c1
Activity (Mus musculus [4]): Active
Activity (Mus musculus [12]): Active
fold change (FC) [14]: 1.8 - 2.4

Compound: O=C(Nc1nc2ccc(F)cc2s1)c1ccccc1
IC50 [16]: 520 nM
inhibition [1]: inactive
inhibition [2]: Dose-dependent effect
Activity (Mus musculus [4]): Active
IC50 [5]: 520 nM
fold change (FC) [6]: 2.29
inhibition [8]: Active
inhibition [9]: 81%
Papp at 2.5 h [17]: 15 ×10⁻⁶ cm/s
inhibition [10]: 79%
fold change (FC) [11]: 1.43
Activity (Mus musculus [12]): Active
fold change (FC) [14]: 1.8 - 2.4

Compound: CCOc1ccc2nc(NC(=O)c3ccc(N4CCOCC4)cc3)sc2c1
IC50 [16]: 300 nM
inhibition [9]: 80%
inhibition [10]: 85%

Compound: O=C(Nc1nc2ccc(Cl)cc2s1)c1ccc(N2CCOCC2)cc1
IC50 [16]: 370 nM
inhibition [9]: 60%
inhibition [10]: 50%

Compound: CCCOc1ccc2nc(NC(=O)c3ccc(N4CCOCC4)cc3)sc2c1
inhibition [9]: 13%

inhibition [9]: 22%
Compound: CCOC(=O)c1ccc2nc(NC(=O)c3ccc(N4CCOCC4)cc3)sc2c1

inhibition [2]: Dose-dependent effect
Compound: Cc1cnc(-c2cnc(NCCNc3ccc(C#N)cn3)nc2-c2ccc(Cl)cc2Cl)[nH]1

inhibition [9]: 11%
Compound: O=C(CCCC(=O)c1ccccc1)Nc1nc2ccc(F)cc2s1

Compound: O=C(Nc1nc2ccc(F)cc2s1)c1ccc(N2CCOCC2)cc1
IC50 [16]: 170 nM
inhibition [1]: inactive
inhibition [2]: Dose-dependent effect
Activity (Mus musculus [4]): Active
IC50 [5]: 180 nM
fold change (FC) [6]: 2
inhibition [8]: Active
inhibition [9]: 66%
inhibition [10]: 55%
fold change (FC) [11]: 1.58
Activity (Mus musculus [12]): Active
fold change (FC) [14]: 1.8 - 2.4

Compound: COc1ccc2nc(NC(=O)c3ccc(N4CCOCC4)cc3)sc2c1
IC50 [5]: 440 nM
inhibition [9]: 73%
inhibition [10]: 93%

Compound: O=C(Nc1nc2ccc(C(F)(F)F)cc2s1)c1ccc(N2CCOCC2)cc1
IC50 [16]: 2270 nM
IC50 [5]: 280 nM
inhibition [9]: 51%
inhibition [10]: 69%

Compound: Cc1ccc2nc(NC(=O)c3ccc(N4CCOCC4)cc3)sc2c1
IC50 [16]: 480 nM
fold change (FC) [6]: 1.79
inhibition [9]: 61%
inhibition [10]: 71%
fold change (FC) [11]: 1.76

Compound: CC(C)c1ccc2nc(NC(=O)c3ccc(N4CCOCC4)cc3)sc2c1
IC50 [16]: 3490 nM
IC50 [5]: 1120 nM
fold change (FC) [6]: 1.22
inhibition [9]: 48%
Papp at 2.5 h [17]: 4.3 ×10⁻⁶ cm/s
inhibition [10]: 70%
fold change (FC) [11]: 1.19

inhibition [9]: 18%
Compound: Cc1cccc2sc(NC(=O)c3ccc(N4CCOCC4)cc3)nc12

Compound: O=C(Nc1nc2ccc(Br)cc2s1)c1ccc(N2CCOCC2)cc1
IC50 [16]: 510 nM
inhibition [1]: inactive
inhibition [2]: Dose-dependent effect
inhibition [3]: Active
Activity (Mus musculus [4]): Active
IC50 [5]: 260 nM
fold change (FC) [6]: 2
inhibition [8]: Active
inhibition [9]: 75%
Papp at 2.5 h [17]: 4.2 ×10⁻⁶ cm/s
inhibition [10]: 70%
fold change (FC) [11]: 1.25
Activity (Mus musculus [12]): Active
inhibition [13]: Active
fold change (FC) [14]: 1.8 - 2.4
inhibition [15]: Active

inhibition [9]: 16%
Compound: COc1ccc2cc(C(=O)Nc3nc4ccc(F)cc4s3)ccc2c1
